# Results as given in ChEMBL document CHEMBL5154773, “Development of Sulfamoylated 4-(1-Phenyl-1H-1,2,3-triazol-4-yl)phenol Derivatives as Potent Steroid Sulfatase Inhibitors for Efficient Treatment of Breast Cancer” (J Med Chem, 2022).
# Activity calls are given as the source filed them. No cut-off for these calls is given here.
# What was measured:
# [1] = target: T1, Steryl-sulfatase (Homo sapiens) (UniProt P08842); experiment: Inhibition of STS in human MCF7 cells assessed as residual enzyme activity using [3H]E1S as substrate at 100 nM incubated for 20 hrs by radioisotope cellular assay relative to control; type: cell-based
# T1 sequence (whole entry): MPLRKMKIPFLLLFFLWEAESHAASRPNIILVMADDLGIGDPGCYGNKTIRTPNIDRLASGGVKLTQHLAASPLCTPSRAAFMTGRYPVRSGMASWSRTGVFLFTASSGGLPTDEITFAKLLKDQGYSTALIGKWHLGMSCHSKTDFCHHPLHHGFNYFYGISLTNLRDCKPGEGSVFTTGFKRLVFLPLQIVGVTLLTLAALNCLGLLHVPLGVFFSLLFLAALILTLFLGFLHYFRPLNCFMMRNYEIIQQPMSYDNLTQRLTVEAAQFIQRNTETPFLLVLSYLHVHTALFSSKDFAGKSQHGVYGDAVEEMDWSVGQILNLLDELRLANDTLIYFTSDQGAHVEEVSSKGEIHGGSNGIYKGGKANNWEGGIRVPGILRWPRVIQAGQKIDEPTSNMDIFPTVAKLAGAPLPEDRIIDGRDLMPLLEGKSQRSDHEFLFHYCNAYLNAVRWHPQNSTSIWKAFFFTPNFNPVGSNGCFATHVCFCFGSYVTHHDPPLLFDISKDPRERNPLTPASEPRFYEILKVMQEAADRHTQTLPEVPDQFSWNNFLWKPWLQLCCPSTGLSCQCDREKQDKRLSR
# Method in brief: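 MCF-7 cells were grown in DMEM with 10% FBS to 80% confluence, then seeded at 1 × 10⁵ cells/well. Cells were incubated 20 h at 37 °C, 5% CO₂, in serum-free medium with [³H]E1S (3 nM, 4 × 10⁴ Bq), with or without inhibitor at 100, 10 or 1 nM. The hydrolysis product in the collected medium was extracted into toluene and counted by scintillation. Run in triplicate.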
# [2] = Toxicity in BALB/c mouse allografted with mouse 67NR cells assessed as enlarged liver at 50 mg/kg, po for 5 days a week; type: organism-based; conditions: in vivo, 168 h, time 1 weeks
# [3] = Toxicity in BALB/c mouse assessed as weight change of spleen at 10 to 50 mg/kg, po for 5 days a week for 2 weeks; type: organism-based; conditions: in vivo, 336 h, dose 10-50 mg/kg
# Method in brief: (§1)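 Female BALB/c mice, three per dose, received oral doses of 10 mg/kg/day, 5 days a week for 2 weeks. Later mice received 20 or 50 mg/kg. Body weight and general health, including feces, were followed. After cervical dislocation, liver, kidney and spleen were weighed, and liver, kidneys, intestines and spleen were assessed macroscopically.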
# [4] = Toxicity in BALB/c mouse allografted with mouse 67NR cells assessed as increase in granulocyte count at 50 mg/kg, po for 5 days a week; type: organism-based; conditions: in vivo, 168 h, time 1 weeks
# [5] = Toxicity in BALB/c mouse allografted with mouse 67NR cells assessed as increase in alanine aminotransferase levels in plasma at 50 mg/kg, po for 5 days a week; type: organism-based; conditions: in vivo, 168 h, time 1 weeks
# [6] = test system: Mus musculus; experiment: In vivo inhibition of STS in BALB/c mouse allografted with mouse 67NR cells assessed as reduction in estradiol level in plasma at 50 mg/kg, po administered 5 days a week by ELISA; type: functional, organism-based; conditions: time 1.0 weeks
# [7] = Toxicity in BALB/c mouse assessed as weight change of kidney at 10 to 50 mg/kg, po for 5 days a week for 2 weeks; type: organism-based; conditions: in vivo, 336 h, dose 10-50 mg/kg; method in brief: as §1
# [8] = Toxicity in BALB/c mouse allografted with mouse 67NR cells assessed as effect on erythrocyte count at 50 mg/kg, po for 5 days a week; type: organism-based; conditions: in vivo, 168 h, time 1 weeks
# [9] = Toxicity in BALB/c mouse allografted with mouse 67NR cells assessed as increase in monocyte count at 50 mg/kg, po for 5 days a week; type: organism-based; conditions: in vivo, 168 h, time 1 weeks
# [10] = Toxicity in BALB/c mouse assessed as change in feces consistency at 50 mg/kg, po for 5 days a week for 2 weeks; type: organism-based; conditions: in vivo, 336 h; method in brief: as §1
# [11] = Toxicity in BALB/c mouse assessed as maximum tolerated dose administered orally for 5 days a week; conditions: in vivo, route po, time 1 weeks
# Method in brief: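 Female Balb/c mice, three per dose, were dosed per os, starting at 10 mg/kg/day and then at 20 and 50 mg/kg, 5 days a week for 2 weeks. Body weight and general health were followed. At autopsy, liver, kidney and spleen were weighed and examined macroscopically.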
# [12] = Toxicity in BALB/c mouse assessed as macroscopic changes in intestines at 10 to 50 mg/kg, po for 5 days a week for 2 weeks; type: organism-based; conditions: in vivo, 336 h, dose 10-50 mg/kg; method in brief: as §1
# [13] = Toxicity in BALB/c mouse assessed as weight change of liver at 10 to 50 mg/kg, po for 5 days a week for 2 weeks; type: organism-based; conditions: in vivo, 336 h, dose 10-50 mg/kg; method in brief: as §1
# [14] = Toxicity in BALB/c mouse assessed as macroscopic changes in liver at 10 to 50 mg/kg, po for 5 days a week for 2 weeks; type: organism-based; conditions: in vivo, 336 h, dose 10-50 mg/kg; method in brief: as §1
# [15] = Toxicity in BALB/c mouse allografted with mouse 67NR cells assessed as effect on hemoglobin levels at 50 mg/kg, po for 5 days a week; type: organism-based; conditions: in vivo, 168 h, time 1 weeks
# [16] = Toxicity in BALB/c mouse assessed as body weight loss at 10 to 50 mg/kg, po for 5 days a week for 2 weeks; type: organism-based; conditions: in vivo, 336 h, dose 10-50 mg/kg; method in brief: as §1
# [17] = Toxicity in BALB/c mouse allografted with mouse 67NR cells assessed as body weight loss at 50 mg/kg, po for 5 days a week and measured 3 times a week relative to control; type: organism-based; conditions: in vivo, 168 h, time 1 weeks
# [18] = (§2) In vivo inhibition of STS in BALB/c mouse allografted with mouse 67NR cells assessed as residual enzyme activity in tumor lysates using [3H]E1S as substrate at 50 mg/kg, po for 5 days a week followed by incubation of tumor lysates with [3H]E1S for 3 hrs by radioisotope enzymatic assay (reference value: 100%); type: functional, Neoplasm; conditions: time 1 weeks
# [19] = Toxicity in BALB/c mouse allografted with mouse 67NR cells assessed as increase in blood urea levels at 50 mg/kg, po for 5 days a week; type: organism-based; conditions: in vivo, 168 h, time 1 weeks
# [20] = Toxicity in BALB/c mouse allografted with mouse 67NR cells assessed as effect on hematocrit levels at 50 mg/kg, po for 5 days a week; type: organism-based; conditions: in vivo, 168 h, time 1 weeks
# [21] = Toxicity in BALB/c mouse assessed as toxic effects at 10 to 50 mg/kg, po for 5 days a week for 2 weeks; type: organism-based; conditions: in vivo, 336 h, dose 10-50 mg/kg; method in brief: as §1
# [22] = Toxicity in BALB/c mouse assessed as macroscopic changes in spleen at 10 to 50 mg/kg, po for 5 days a week for 2 weeks; type: organism-based; conditions: in vivo, 336 h, dose 10-50 mg/kg; method in brief: as §1
# [23] = Toxicity in BALB/c mouse allografted with mouse 67NR cells assessed as decrease in lymphocyte count at 50 mg/kg, po for 5 days a week; type: organism-based; conditions: in vivo, 168 h, time 1 weeks
# [24] = Toxicity in BALB/c mouse assessed as macroscopic changes in kidneys at 10 to 50 mg/kg, po for 5 days a week for 2 weeks; type: organism-based; conditions: in vivo, 336 h, dose 10-50 mg/kg; method in brief: as §1
# [25] = as §2, with “in liver” for “in tumor”; type: functional; conditions: time 1 weeks
# [26] = Toxicity in BALB/c mouse allografted with mouse 67NR cells assessed as decrease in spleen weight at 50 mg/kg, po for 5 days a week; type: organism-based; conditions: in vivo, 168 h, time 1 weeks
# [27] = Toxicity in BALB/c mouse allografted with mouse 67NR cells assessed as increase in aspartate aminotransferase levels in plasma at 50 mg/kg, po for 5 days a week; type: organism-based; conditions: in vivo, 168 h, time 1 weeks
# [28] = target: T2, Steryl-sulfatase (Homo sapiens, UniProt P08842); experiment: Inhibition of human placental STS using [3H]E1S as substrate incubated for 3 hrs by radioisotope enzymatic assay; type: tissue-based, Placenta
# T2 sequence (P08842 whole entry): T1 sequence (whole entry)
# Method in brief: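 Purified placental STS, 5 U (1 U hydrolyses 100 μM NPS in 1 h at 37 °C), incubated with [3H]E1S (3 nM, 4 × 10⁴ Bq) and inhibitor in 20 mM Tris-HCl pH 7.4 for 3 h at 37 °C. The hydrolysis product was extracted into toluene and counted. Results are expressed as residual STS activity (%) from triplicate runs.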
# [29] = Antitumor activity against mouse 67NR cells allografted in BALB/c mouse assessed as tumor growth inhibition at 50 mg/kg, po for 5 days a week and measured 3 times a week relative to control; type: functional; conditions: 168 h, time 1 weeks, read-out: TGI
# Method in brief: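 Female BALB/c mice, 7–8 weeks old, received 1.5 × 10⁵ 67NR cells in 0.05 mL Hanks fluid into the mammary fat pad. At about 50 mm³ average tumor volume, mice were randomized to six groups of nine. Dosing was 50 mg/kg b.w. orally, 5 days a week, for 17 days of observation. Tumor volume was measured three times weekly. TGI was calculated from tumor volume versus the control group, using one-way ANOVA with Dunnett test.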
SMILES,Activity [2],Activity [3],Activity [4],inhibition [6],Activity [7],Activity [8],Activity [9],Activity [10],MTD at 168 h [11],Activity [12],Activity [13],Activity [14],Activity [15],Activity [16],Activity [18],Activity [19],Activity [20],Activity [21],Activity [22],Activity [23],also measured
NS(=O)(=O)Oc1ccc(-c2cn(-c3ccc(C(F)(F)F)cc3)nn2)cc1,–,–,–,–,–,–,–,–,–,–,–,–,–,–,–,–,–,–,–,–,Activity [1]: 2.9%
NS(=O)(=O)Oc1ccc(-c2cn(-c3cccc(F)c3)nn2)cc1,Toxic,Non-Toxic,Toxic,Active,Non-Toxic,Non-Toxic,Toxic,Toxic,50 mg/kg,Non-Toxic,Non-Toxic,Non-Toxic,Non-Toxic,Non-Toxic,5.2%,Toxic,Non-Toxic,Non-Toxic,Non-Toxic,Toxic,Activity [5]: Toxic; Activity [17]: 4.5%; Activity [24]: Non-Toxic; Activity [25]: 13.6%; Activity [26]: Toxic
NS(=O)(=O)Oc1ccc(-c2cn(-c3cc(F)cc(F)c3)nn2)cc1,Toxic,Non-Toxic,Toxic,Active,Non-Toxic,Non-Toxic,Toxic,Toxic,50 mg/kg,Non-Toxic,Non-Toxic,Non-Toxic,Non-Toxic,Non-Toxic,1.3%,Toxic,Non-Toxic,Non-Toxic,Non-Toxic,Toxic,Activity [5]: Toxic; Activity [27]: Toxic; IC50 [28]: 36.8 nM; Activity [17]: 4.5%; Activity [24]: Non-Toxic; Activity [25]: 10.1%; Activity [26]: Toxic
NS(=O)(=O)Oc1ccc(-c2cn(-c3cc(Cl)cc(Cl)c3)nn2)cc1,Toxic,Non-Toxic,Toxic,Active,Non-Toxic,Non-Toxic,Toxic,Toxic,50 mg/kg,Non-Toxic,Non-Toxic,Non-Toxic,Non-Toxic,Non-Toxic,5.1%,Toxic,Non-Toxic,Non-Toxic,Non-Toxic,Toxic,inhibition in vivo at 50 mg/kg [29]: 51%; Activity [24]: Non-Toxic; Activity [25]: 14.5%; Activity [26]: Toxic
NS(=O)(=O)Oc1ccc(-c2cn(-c3ccc(F)cc3C(F)(F)F)nn2)cc1,–,–,–,–,–,–,–,–,–,–,–,–,–,–,–,–,–,–,–,–,Activity [1]: 2.4%
NS(=O)(=O)Oc1ccc(-c2cn(-c3cccc(Cl)c3)nn2)cc1,Non-Toxic,Non-Toxic,Toxic,Active,Non-Toxic,Non-Toxic,Toxic,Toxic,50 mg/kg,Non-Toxic,Non-Toxic,Non-Toxic,Non-Toxic,Non-Toxic,5.8%,Toxic,Non-Toxic,Non-Toxic,Non-Toxic,Toxic,Activity [24]: Non-Toxic; Activity [25]: 12.1%; Activity [26]: Toxic
NS(=O)(=O)Oc1ccc(-c2cn(-c3cccc(C(F)(F)F)c3)nn2)cc1,–,–,–,–,–,–,–,–,–,–,–,–,–,–,–,–,–,–,–,–,Activity [1]: 1.3%
